The values that follow come from ChEMBL document CHEMBL1143049, “Preparation, biological activity and endogenous occurrence of N6-benzyladenosines” (Bioorg Med Chem, 2007).

For one assay, the system named is HL-60. In words: Antitumor activity against human HL60 cells after 72 hrs by Calcein AM assay. The format is functional, cell-based. As to conditions: HL-60, 72 h. The gist of the method:
(§1)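 Cells grown in DMEM at 37 °C under 5% CO2. Compounds added after 12 h preincubation in 96-well plates, final 0.5-170 μM, with 0.6% final DMSO, then 72 h exposure. Viable cells stained with Calcein AM for 1 h and read at 485/538 nm. IC50 (concentration lethal to 50% of cells) taken from dose-response curves. Run in quadruplicate.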

A further assay has as its system Amaranthus. Briefly: Cytokinin activity in Amaranthus cotyledons assessed as dark induction of betacyanin synthesis at 0.1 mmol/L relative to 6-Benzylaminopurine. Format: functional. Summed up: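 Dark induction of betacyanin in excised Amaranthus cotyledons. DMSO stock brought to 10^-3 M in water, diluted into assay medium (DMSO ≤0.2%). Tested over 10^-4 to 10^-8 M, five replicates per concentration, assay repeated at least three times. Response at the optimal concentration expressed relative to BAP at its optimum (set to 100).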

For a further assay, the system named is B16. Briefly: Antitumor activity against mouse B16 cells after 72 hrs by Calcein AM assay. Format: functional, cell-based. As to conditions: B16, 72 h. Summed up:
as §1

The next assay has as its system Triticum aestivum. In words: Cytokinin activity in wheat assessed as retention of chlorophyll in excised wheat leaves at 0.1 mmol/L relative to 6-Benzylaminopurine by senescence assay. The format is functional. Summed up:
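Senescence assay measuring chlorophyll retention in excised wheat leaves. DMSO stocks brought to 10^-3 M with water, then diluted in assay medium to a final DMSO of at most 0.2%. Concentrations 10^-4 to 10^-8 M, quintuplicate, repeated at least three times. Response at the optimal concentration normalised to BAP optimum = 100.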

A further assay has as its system CCRF-CEM. In words: Antitumor activity against human CEM cells after 72 hrs by Calcein AM assay. Format: functional, cell-based. The gist of the method: as §1
A further assay relates to K562. In words: Antitumor activity against human K562 cells after 72 hrs by Calcein AM assay. The following applies: K562, 72 h. The format is functional, cell-based. Summed up: as §1
Another assay relates to G-361. Briefly: Antitumor activity against human G361 cells after 72 hrs by Calcein AM assay. Format: functional, cell-based. The following applies: G-361, 72 h. The gist of the method:
as §1

Assay [1] is described as follows: Cytotoxicity against mouse NIH 3T3 cells after 72 hrs by Calcein AM assay. Format: cell-based. As to conditions: NIH3T3, 72 h. The gist of the method:
as §1

The next assay has as its system HOS. In words: Antitumor activity against human HOS cells after 72 hrs by Calcein AM assay. Format: functional, cell-based. The gist of the method:
as §1

The test system of assay [2] is Nicotiana tabacum. Briefly: Cytokinin activity in tobacco assessed as stimulation of callus growth at 1 umol/L relative to 6-Benzylaminopurine. Format: functional. Summed up:
(§2)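 Stimulation of tobacco callus growth. Compounds dissolved in DMSO, brought to 10^-3 M in water and diluted into medium (DMSO ≤0.2%). Range 10^-4 to 10^-8 M, five replicates per concentration, at least three independent repeats. Activity at the optimal concentration given relative to BAP's optimal response, taken as 100.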

Assay [3] can be described thus: Antitumor activity against human MCF cells after 72 hrs by Calcein AM assay. The format is functional, cell-based. The gist of the method:
as §1

Assay [4] has as its system Nicotiana tabacum. In words: Cytokinin activity in tobacco assessed as stimulation of callus growth at 0.01 mmol/L relative to 6-Benzylaminopurine. Format: functional. Summed up: as §2
Assay [5] addresses Histidine kinase 4 (Arabidopsis thaliana) (UniProt Q9C5U0). In words: Activation of Arabidopsis thaliana CRE1/AHK4 cytokinin receptor relative to trans-zeatin. On the set-up: concentration or dose not given beside the values. The gist of the method: (§3)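 E. coli KMI001 carrying pSTV28-AHK3 or pIN-III-AHK4, precultured overnight at 25 °C in M9 + 0.1% casamino acids to OD600 ~1. Diluted 1:600, compound or solvent added, then incubated at 25 °C for 28 h (AHK3) or 17 h (CRE1/AHK4). Supernatant incubated with 4-methylumbelliferyl β-D-galactoside for 1 h at 37 °C and stopped with Na2CO3. Fluorescence read at 365/460 nm. β-galactosidase expressed as nmol 4-MU × OD600⁻¹ × h⁻¹.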

In assay [6] the target is T1, Histidine kinase 3 (Arabidopsis thaliana) (UniProt Q9C5U1).
T1 sequence (whole entry): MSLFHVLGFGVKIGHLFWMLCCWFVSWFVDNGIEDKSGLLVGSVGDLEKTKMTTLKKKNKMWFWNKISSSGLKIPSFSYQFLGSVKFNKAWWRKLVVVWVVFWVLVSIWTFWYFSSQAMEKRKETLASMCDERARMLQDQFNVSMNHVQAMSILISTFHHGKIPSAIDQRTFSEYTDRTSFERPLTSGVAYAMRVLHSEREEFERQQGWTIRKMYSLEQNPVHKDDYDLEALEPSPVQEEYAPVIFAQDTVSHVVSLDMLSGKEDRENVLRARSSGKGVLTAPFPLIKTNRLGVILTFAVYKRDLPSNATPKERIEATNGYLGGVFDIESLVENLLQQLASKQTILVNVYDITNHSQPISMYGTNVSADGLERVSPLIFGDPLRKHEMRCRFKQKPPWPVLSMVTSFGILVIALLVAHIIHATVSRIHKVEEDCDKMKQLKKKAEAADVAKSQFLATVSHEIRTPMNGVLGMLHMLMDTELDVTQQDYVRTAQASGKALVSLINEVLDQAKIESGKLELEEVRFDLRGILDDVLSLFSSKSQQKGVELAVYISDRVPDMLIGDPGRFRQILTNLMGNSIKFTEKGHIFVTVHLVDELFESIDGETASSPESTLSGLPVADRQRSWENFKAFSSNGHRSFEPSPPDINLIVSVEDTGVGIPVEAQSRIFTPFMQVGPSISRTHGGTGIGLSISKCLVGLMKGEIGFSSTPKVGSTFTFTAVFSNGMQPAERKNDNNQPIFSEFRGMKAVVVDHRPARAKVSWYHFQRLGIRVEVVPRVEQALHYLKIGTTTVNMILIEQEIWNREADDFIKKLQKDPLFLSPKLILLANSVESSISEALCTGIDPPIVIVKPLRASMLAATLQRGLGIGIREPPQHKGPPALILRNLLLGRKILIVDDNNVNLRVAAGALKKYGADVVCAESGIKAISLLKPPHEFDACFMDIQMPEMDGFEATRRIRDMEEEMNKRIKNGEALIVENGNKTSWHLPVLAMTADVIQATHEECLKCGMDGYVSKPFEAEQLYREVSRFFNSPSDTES
Briefly: Activation of Arabidopsis thaliana AHK3 cytokinin receptor relative to trans-zeatin. On the set-up: concentration or dose not given beside the values. The gist of the method: as §3

pIC50: −log10 of the molar value.

Chain of Histidine kinase 4 (Arabidopsis thaliana) (Q9C5U0 whole entry): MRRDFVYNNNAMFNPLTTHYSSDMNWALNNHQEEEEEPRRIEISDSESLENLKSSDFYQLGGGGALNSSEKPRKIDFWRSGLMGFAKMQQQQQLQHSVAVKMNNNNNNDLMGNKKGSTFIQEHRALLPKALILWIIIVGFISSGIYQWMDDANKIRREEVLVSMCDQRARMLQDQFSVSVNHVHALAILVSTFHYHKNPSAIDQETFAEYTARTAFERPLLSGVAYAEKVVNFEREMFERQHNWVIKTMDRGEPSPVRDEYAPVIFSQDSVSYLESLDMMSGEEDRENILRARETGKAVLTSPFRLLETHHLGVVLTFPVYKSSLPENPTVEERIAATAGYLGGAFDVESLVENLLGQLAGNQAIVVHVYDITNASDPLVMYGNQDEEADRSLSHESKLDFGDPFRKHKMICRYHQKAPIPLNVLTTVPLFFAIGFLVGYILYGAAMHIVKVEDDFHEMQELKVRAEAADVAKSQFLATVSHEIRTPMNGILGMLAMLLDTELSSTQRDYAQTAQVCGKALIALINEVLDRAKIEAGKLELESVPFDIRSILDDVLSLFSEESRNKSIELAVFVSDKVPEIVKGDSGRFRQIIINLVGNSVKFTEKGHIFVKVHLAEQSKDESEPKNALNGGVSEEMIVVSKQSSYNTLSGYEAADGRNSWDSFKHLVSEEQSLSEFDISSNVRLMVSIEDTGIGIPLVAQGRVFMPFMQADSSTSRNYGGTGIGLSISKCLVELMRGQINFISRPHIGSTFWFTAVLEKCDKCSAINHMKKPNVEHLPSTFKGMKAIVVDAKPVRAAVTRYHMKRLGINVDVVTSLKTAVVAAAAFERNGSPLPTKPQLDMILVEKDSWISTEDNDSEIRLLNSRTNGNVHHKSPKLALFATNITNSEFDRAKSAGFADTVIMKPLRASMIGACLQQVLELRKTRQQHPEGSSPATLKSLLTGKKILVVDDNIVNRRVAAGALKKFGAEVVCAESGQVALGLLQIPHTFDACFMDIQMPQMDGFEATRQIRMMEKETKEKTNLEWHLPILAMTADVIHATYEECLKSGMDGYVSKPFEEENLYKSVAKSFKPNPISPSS

As usually defined, the pIC50 is the IC50 on a negative log10 scale, so that one unit is a factor of ten. Turning to `OC[C@H]1O[C@@H](n2cnc3c(NCc4ccc(F)cc4F)ncnc32)[C@H](O)[C@@H]1O`, the pIC50 in the assay with HL-60 is 5.47; in the assay with B16, less than 3.78; in the assay with CCRF-CEM, 5.15; with K562 it was 5.02; with G-361, less than 3.78; in assay [1] it was less than 3.78. Further, the pIC50 (in the assay on HOS; in assay [3]) was less than 3.78 each time. The Activity with Amaranthus came out at 88%; in the assay with Triticum aestivum, 171%; in the assay with Nicotiana tabacum [2] it was 96%.

Take `OC[C@H]1O[C@@H](n2cnc3c(NCc4ccc(F)c(Cl)c4)ncnc32)[C@H](O)[C@@H]1O`: the pIC50 in the assay with HL-60 was 5.46; in the assay with B16, 3.78; in the assay with CCRF-CEM it was 5.47; in the assay on K562, 5.26; with G-361 it was less than 3.78; in assay [1], less than 3.78. Further, the negative logarithm of the IC50 (pIC50) (in the assay with HOS; in [3]) was less than 3.78 in each case. In addition, the values for the Activity in the assay on Amaranthus, in the assay with Triticum aestivum and in the assay on Nicotiana tabacum [2] were 82%, 156% and 87%, respectively.

`Cc1ccccc1CNc1ncnc2c1ncn2[C@@H]1O[C@H](CO)[C@@H](O)[C@H]1O` [METRIFUDIL]: the pIC50 was 5.48 with HL-60; 4.85 in the assay on CCRF-CEM; less than 3.78 with K562; less than 3.78 with G-361; less than 3.78 in [1]; less than 3.78 with HOS. Moreover, the pIC50 in assay [3] was less than 3.78. Besides, the values for the Activity in the assay with Amaranthus, in the assay on Triticum aestivum and with Nicotiana tabacum [2] were 99%, 141% and 98%, respectively.

Consider `OC[C@H]1O[C@@H](n2cnc3c(NCc4cccc(Br)c4)ncnc32)[C@H](O)[C@@H]1O`, for which the negative-log IC50 (pIC50) in the assay on HL-60 is 5.10; in the assay with B16, less than 3.78; with CCRF-CEM, 5.30; in the assay on K562, 4.71; in the assay with G-361, less than 3.78; in assay [1], less than 3.78. For the same compound, the pIC50 (in the assay with HOS; in [3]) was less than 3.78 in each case. The Activity in the assay on Amaranthus amounted to 151%; in the assay on Triticum aestivum, 89%; in the assay with Nicotiana tabacum [4], 82%.

For `COc1ccc(CNc2ncnc3c2ncn3[C@@H]2O[C@H](CO)[C@@H](O)[C@H]2O)c(OC)c1`, the pIC50 is 4.41 with HL-60; less than 3.78 in the assay with CCRF-CEM; less than 3.78 in the assay on K562; less than 3.78 in the assay with HOS; less than 3.78 in assay [3]. The Activity in the assay with Amaranthus is given as 3%; in the assay on Triticum aestivum it was 30%; in the assay with Nicotiana tabacum [4] it was 5%.

As for `OC[C@H]1O[C@@H](n2cnc3c(NCc4cc(F)cc(F)c4)ncnc32)C(O)C1O` (some centres undefined), the pIC50 in the assay on HL-60 is 5.04; with B16, less than 3.78; in the assay with CCRF-CEM, 4.61; in the assay on K562, less than 3.78; in the assay on G-361, less than 3.78; in [1], less than 3.78. Further, the pIC50 in assay [3] is less than 3.78. For the same compound, the Activity with Amaranthus amounted to 110%; in the assay on Triticum aestivum, 195%; in the assay with Nicotiana tabacum [2] it was 95%.

Consider `OC[C@H]1O[C@@H](n2cnc3c(NCc4ccc(F)c(F)c4F)ncnc32)[C@H](O)[C@@H]1O`, for which the pIC50 was 4.89 with HL-60; less than 3.78 in the assay on B16; 4.24 in the assay with CCRF-CEM; less than 3.78 with K562; less than 3.78 in the assay on G-361; less than 3.78 in the assay on HOS. Further, the pIC50 in assay [3] was less than 3.78. Also, the results for the Activity with Amaranthus, in the assay with Triticum aestivum and with Nicotiana tabacum [4] were 95%, 144% and 94%, respectively.

`OC[C@H]1O[C@@H](n2cnc3c(NCc4ccc(Br)cc4)ncnc32)[C@H](O)[C@@H]1O`: the pIC50 in the assay on HL-60 is 4.32; with B16 it was less than 3.78; in the assay on CCRF-CEM it was 4.69; in the assay on K562, 4.17; in the assay with G-361, less than 3.78; in assay [1], less than 3.78. In addition, the pIC50 (in the assay with HOS; in assay [3]) was less than 3.78 throughout. Further, the Activity is recorded as 30% in the assay on Amaranthus, 76% with Triticum aestivum and 16% with Nicotiana tabacum [2].

With `OC[C@H]1O[C@@H](n2cnc3c(NCc4ccccc4OC(F)F)ncnc32)[C@H](O)[C@@H]1O`, the Activity was 81% in the assay on Amaranthus, 180% in the assay with Triticum aestivum and 89% in the assay on Nicotiana tabacum [4]. Also, the pIC50 (in the assay on K562; in the assay on G-361; in the assay with HOS; in assay [3]) was less than 3.78 in each case.

Take `OC[C@H]1O[C@@H](n2cnc3c(NCc4cc(F)c(F)cc4F)ncnc32)[C@H](O)[C@@H]1O`: the Activity in the assay with Amaranthus is recorded as 120%; in the assay with Triticum aestivum, 99%; in the assay on Nicotiana tabacum [4], 95%.

Consider `COc1ccc(CNc2ncnc3c2ncn3[C@@H]2O[C@H](CO)[C@@H](O)[C@H]2O)cc1`, for which the Activity was 0.22% in assay [5]; 2.45% in assay [6]; 17% in the assay on Amaranthus; 65.5% with Triticum aestivum; 2% with Nicotiana tabacum [2]. For the same compound, the pIC50 is less than 3.78 in the assay with HL-60; 4.71 in the assay on B16; less than 3.78 in the assay with CCRF-CEM; 3.81 in the assay on K562; 3.94 in the assay on G-361; less than 3.78 in the assay with HOS. Besides, in assay [3], the pIC50 is less than 3.78.

For `OC[C@H]1O[C@@H](n2cnc3c(NCc4ccc(F)cc4Cl)ncnc32)[C@H](O)[C@@H]1O`, the pIC50 was 5.05 in the assay with HL-60; less than 3.78 in the assay with B16; 4.68 in the assay on CCRF-CEM; 4.81 with K562; less than 3.78 in the assay with G-361; less than 3.78 in assay [1]. For the same compound, the pIC50 (with HOS; in assay [3]) was less than 3.78 throughout. For the same compound, the Activity was determined as 115% with Amaranthus, 165% with Triticum aestivum and 98% with Nicotiana tabacum [4].

On to `Cc1cccc(CNc2ncnc3c2ncn3[C@@H]2O[C@H](CO)[C@@H](O)[C@H]2O)c1O`, for which the pIC50 is 4.82 with HL-60; less than 3.78 in the assay on B16; 6.05 with CCRF-CEM; 4.74 with K562; less than 3.78 with G-361; less than 3.78 with HOS. In assay [3], the pIC50 was 5.16. In addition, the values for the Activity in the assay on Amaranthus and in the assay on Nicotiana tabacum [4] were 55% and 5%, respectively.
